Experimental data as given in paper PMC5976445 (Journal of inorganic biochemistry, 2018).
Read-outs that look alike come from different tables or passages of the source.

Columns and labels:
CYP101D1 [1] = molecular target: T1, CYP101D1 (Novosphingobium aromaticivorans, UniProt Q2GB12); assay: isothermal titration calorimetry; assay type: binding
T1 sequence (Q2GB12 1-421): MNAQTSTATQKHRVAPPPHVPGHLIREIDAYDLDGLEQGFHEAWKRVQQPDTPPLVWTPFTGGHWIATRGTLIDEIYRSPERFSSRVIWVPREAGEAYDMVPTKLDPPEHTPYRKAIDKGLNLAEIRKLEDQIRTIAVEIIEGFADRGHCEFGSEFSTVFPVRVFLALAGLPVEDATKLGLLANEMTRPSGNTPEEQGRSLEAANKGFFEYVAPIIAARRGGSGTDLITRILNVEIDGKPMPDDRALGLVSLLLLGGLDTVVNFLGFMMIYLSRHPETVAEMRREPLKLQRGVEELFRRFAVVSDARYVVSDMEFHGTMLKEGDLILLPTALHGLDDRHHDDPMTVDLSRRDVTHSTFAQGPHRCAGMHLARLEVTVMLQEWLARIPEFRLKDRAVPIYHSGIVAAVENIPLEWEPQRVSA
Procedure, shortened: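 CYP101D1, expressed His-tagged in E. coli BL21(DE3), Ni-IMAC purified, thrombin-cleaved and gel-filtered. ITC at 25°C in 50 mM potassium phosphate without reducing agents. Either 600 μM–1 mM test compound was titrated into 40–50 μM CYP101D1, or 2 mM redox partner into 50 μM CYP101D1 (±1 mM camphor). 18 × 2 μL injections, 150 s apart, 750 rpm. Corrected for dilution enthalpy. 3–5 runs.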

CYP101D1 [2] = molecular target: CYP101D1 (UniProt Q2GB12); assay: ITC
CYP101D1 [3] = molecular target: CYP101D1 (UniProt Q2GB12); assay: ITC; remark: listed apart in the source
CYP101D1 [4] = molecular target: CYP101D1 (UniProt Q2GB12); assay: ITC; remark: listed apart in the source
CYP101D1 [5] = molecular target: CYP101D1 (UniProt Q2GB12); assay: ITC; remark: listed apart in the source

| Kd (CYP101D1 [1]) | Kd (CYP101D1 [2]) | dH (CYP101D1 [2]) | Kd (CYP101D1 [3]) | Kd (CYP101D1 [4]) | dH (CYP101D1 [4]) | Kd (CYP101D1 [5]) | Compound |
| --- | --- | --- | --- | --- | --- | --- | --- |
| 14.9 µM | – | – | – | – | – | – | CC1(C)[C@@H]2CC[C@@]1(C)C(=O)C2 [D-camphor] |
| – | 94.8 µM | -18.2 kcal/mol | 97.7 µM | 41.1 µM | -12.1 kcal/mol | 43.3 µM | Arx (natural protein) |
